Results: ChEMBL document CHEMBL6134900 (J Med Chem, 2025)

Test system: NCI-H2030
Assay: Antitumor activity against human NCI-H2030 cells harboring KRAS G12C mutant/SMARCA4 mutant assessed as cell growth inhibition incubated for 7 days by Incucyte S3 analysis
Type: functional, cell-based
Conditions: time 7.0 day; call rule not given here
How it was run: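 H2030 cells plated at 500 per well and grown overnight at 37 °C. Treated with 3-fold dilutions of sotorasib, test agent, or both. Confluency imaged every 4 h for 7 days on IncuCyte S3. Synergy scored as Bliss/Lowe consensus, >10 taken as synergy.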

C=CC(=O)N1CCN(c2nc(=O)n(-c3c(C)ccnc3C(C)C)c3nc(-c4c(O)cccc4F)c(F)cc23)[C@@H](C)C1
Activity: Active; Minimal Inhibition Observed
